Hck-Nef inh: human Hck-Nef kinase inhibition; P08631; Recombinant Hck-YEEI plus Nef, Z-Lyte FRET kinase assay; inhibition, % at 20 µM; 220,000 compounds, 0.68% hits;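 active = Hck-Nef kinase inhibition above about 50%, limit read from the data; inactive = inhibition below that limit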;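 also: 0% = DMSO with Hck plus Nef and 100% = Hck alone without Nef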
Dynein transport: dynein cargo transport inhibition. 3617.4 mouse cells, GR-EGFP nuclear translocation imaging; test concentration mostly 20 µM; stimulated with dexamethasone, 1 µM; active compounds read low. z-score, hits read low. 220,000 compounds, 0.47% hits. AID 1381;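 active = plate z-score of nuclear minus cytoplasmic receptor signal below a set negative limit, without overly bright fluorescence or cell loss, cut at about -3.5 in these data, passing the limit was not always enough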;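 also: z-score of nuclear minus cytoplasmic ring GR-EGFP intensity difference per well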
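Buffer or medium – tet-free medium with charcoal-stripped serum · Signal – automated 10x imaging of fixed Hoechst-stained cells · Also added – dexamethasone agonist, 1.0 µM final, for 30 min · Incubation – induction 48 h, compound 1 h, agonist 30 min · Read-out – GR-EGFP nuclear translocation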
Autophagy HCS: modulators of autophagy | MEF GFP-LC3 puncta imaging; test concentration mostly 10 µM | calls only at 10 µM (by protocol) | 190,000 compounds, 0.98% hits;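 active = percentage of spot-positive cells more than 3 SD above its plate mean, without a fluorescence outlier flag or 80% toxicity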;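 also: spot-positive cell cutoff set from DMSO-treated cells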
zVAD death inh: blocks zVAD induced death of L929 cells; L929 zVAD necroptosis rescue, ATP luminescence, 24 h; with zVAD 60 µM; viability rescue, % at 10 µM; 220,000 compounds, 0.38% hits; AID 1377;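 active = activation, scaled between plate controls, above about 75%, limit read from the data; inactive = activation under that limit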;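 also: 0% = zVAD with DMSO and 100% = DMSO alone without zVAD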
TNF death inh: blocks TNF-alpha induced death of Jurkat FADD-/- cells; Jurkat FADD-/- TNF necroptosis rescue, ATP luminescence, 24 h; 0 = TNF only, 100 = no-TNF cells; activation (protection from cell death), % at 10 µM; 220,000 compounds, 0.068% hits; AID 463075;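 active = activation, meaning protection from cell death, of at least 50% relative to plate controls; inactive = activation below 50%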;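 also: necroptosis triggered by 40 ng/mL TNF-alpha added together with compound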
Mdm2 ligase inh: inhibitors of human Mdm2 E3 ubiquitin ligase; cell-based MDM2 ubiquitination luciferase reporter, 2 h; 0 = plate control, 100 = twice control, blank-subtracted; AID 1230; 210,000 compounds, 0.11% hits; signal enhancement, % at 5 µM;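 active = signal enhancement of 30% or more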;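 also: luminescence tracks abundance of the self-degrading MDM2-luciferase fusion protein; higher signal means inhibition of MDM2 E3 ligase activity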
Target sequence (Q00987 whole entry, looked up, the tested form may be a part): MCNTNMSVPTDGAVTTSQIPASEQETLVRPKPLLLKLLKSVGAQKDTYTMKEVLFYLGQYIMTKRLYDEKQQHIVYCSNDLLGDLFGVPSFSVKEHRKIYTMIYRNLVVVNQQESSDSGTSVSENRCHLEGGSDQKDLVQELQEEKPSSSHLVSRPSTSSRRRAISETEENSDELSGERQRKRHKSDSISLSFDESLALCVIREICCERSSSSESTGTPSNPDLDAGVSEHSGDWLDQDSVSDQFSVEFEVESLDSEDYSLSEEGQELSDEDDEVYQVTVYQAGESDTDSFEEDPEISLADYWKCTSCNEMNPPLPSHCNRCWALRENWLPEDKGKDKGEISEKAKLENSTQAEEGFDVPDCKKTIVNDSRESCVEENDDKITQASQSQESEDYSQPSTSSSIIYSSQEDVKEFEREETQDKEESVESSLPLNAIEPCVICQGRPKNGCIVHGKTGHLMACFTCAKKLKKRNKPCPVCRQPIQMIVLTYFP
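test system = mammalian cells stably expressing self-ubiquitinating, self-degrading MDM2 E3–luciferase fusion | quantity = 2000 cells/well | incubation = cell settling 4 h, compound treatment 2 h, both 37 °C | signal = luminescence with SteadyLite reagent, 15 min at room temperature | evaluation = % enhancement relative to plate controls after blank subtraction | benchmarks = plate controls and plate blanks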
Hck Nef conf: Hck-Nef kinase inhibition, confirmation | calls only at 10 µM | AID 463188 | Recombinant Hck-YEEI:Nef, Z-Lyte FRET kinase assay | shares compounds with Hck-Nef inh | 1,300 compounds, 28% hits;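 active = average inhibition of at least 50%, with Z-scores no higher than 3 in both the phospho-tyrosine peptide and fluorescence counterscreens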
* marks the source's active call; other numbers are inactive results; i = inactive; nt = no result shown; + = active, no number. Rows were chosen to be rich in hits. Some 2.4% of all compounds tested hit in one or more screens of this group.

SMILES	Hck-Nef inh	Dynein transport	Autophagy HCS	zVAD death inh	TNF death inh	Mdm2 ligase inh	Hck Nef conf
c1ccc(-c2cc(-c3nnc4n3N=C(c3ccc5ccccc5c3)CS4)[nH]n2)cc1	54*	0.23	i	1	-19	-7	+
CCSc1nc(=S)n(Cc2ccccc2)c(C)c1C(C)=O	6	0.046	i	-1	-5	-3	nt
Fc1ccc(N2N=C(c3cccs3)CC2c2ccccc2)cc1 (configuration not stated)	56*	-1.3	i	0	0	-4	i
CCN(CC)S(=O)(=O)c1ccc(OC)c(NC(=O)COc2ccccc2[N+](=O)[O-])c1	53*	0.11	i	1	0	nt	i
O=C(N/N=C/C(Br)=C/c1ccccc1)c1n[nH]c2c1CCC2	1	-0.62	+	0	-9	-1	nt
COC(=O)c1cc(=O)n(-c2ccc(C(F)(F)F)cc2)[nH]1	13	-0.55	nt	1	2	-6	nt
Cc1cc(C)c(S(=O)(=O)N2CCN(c3ccc([N+](=O)[O-])c(NCC4CCCO4)c3)CC2)c(C)c1 (configuration not stated)	-3	2.2	i	0	-5	28	nt
CCOc1ccc(-c2ccc(C=O)o2)c([N+](=O)[O-])c1	100*	0.48	i	3	1	-4	i
CNC(=O)c1ccc(=O)n(Cc2cccc(C(F)(F)F)c2)c1	0	-0.11	i	2	0	-19	nt
O=C(c1ccccc1)c1ccc2nc(Nc3ccccc3)c3nncn3c2c1	68*	-0.39	nt	1	0	-8	i
O=C(CN1CCSC1=NCc1ccccc1)c1ccccc1	4	-0.0035	i	0	3	nt	nt
CC/C(C)=C1\SC(N2CCOCC2)=NC1=O	1	-0.26	i	0	0	-19	nt
CCn1nc(NC(=O)C2CCCO2)c2cc3cccc(C)c3nc21 (configuration not stated)	55*	1.7	nt	1	-3	0	i
Clc1nssc1=Nc1ccccc1	0	-0.53	i	1	-1	1	nt
Cc1nn(CC(=O)Nc2ccc3c(c2)oc2ccccc23)c(=O)c2ccccc12	51*	-0.073	i	2	-4	-19	i
COC(C)(C)c1cc(C(C)(C)C)nc(N)n1	102*	0.29	i	0	-2	-9	i
N#C/C(=C\Nc1ccc2cn[nH]c2c1)c1nc(-c2ccccc2)cs1	28	1.3	i	14	1	-9	nt
O=Nc1ccc(NOC(=O)c2ccccc2)cc1	8	-0.37	i	10	3	-18	nt
O=c1[nH][nH]cc1C=Nc1ccc(Oc2ccccc2)cc1	164*	0.4	i	1	-4	-4	+
N#CC1=C(N)C(C#N)(C#N)[C@H](c2cccnc2)[C@H]2CN(C(=O)OCc3ccccc3)CC=C12	11	-0.28	i	nt	-8	13	nt
Cc1ccc(S(=O)(=O)c2cc3ccccc3oc2=Nc2ccc3c(c2)OCCO3)cc1	1	0.54	i	1	1	-2	nt
CCOc1cc(N2CCOCC2)c(OCC)cc1NC(=O)c1ccc2ccccc2n1	64*	0.025	i	16	-8	1	i
Nc1nonc1-c1nc2ccccc2n1CC(=O)N/N=C/c1ccc(-c2cccc(C(=O)O)c2)o1	91*	1.5	i	0	0	-9	+
CC(C)c1c(O)nc(SCC(=O)Nc2ccc3c(c2)CCC3)[nH]c1=O	3	0.49	i	3	1	-6	nt
O=[N+]([O-])c1ccc(N2CCCCC2)cc1NCCOc1ccccc1	-4	0.68	i	0	2	-11	nt
